Laboratory results published in PMC8040281 (EClinicalMedicine, 2021).
“Also recorded” adds a separate entry of the source. Where two headings read alike, the source gives them in different places.

Legend:
[1] = First-in-human dose escalation: DLTs and MTD/RP2D; type: in vivo
Outline: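 Oral test compound once daily, starting at 60 mg/m2 (0.1 of preclinical non-severely toxic dose). Accelerated titration used 100% increments until ≥Grade 2 toxicity (alopecia excepted), then 3+3 with 25–50% steps. BSA-based dosing (actual dose −20 to +15% of calculated) later switched to flat doses to nearest 50 mg. Taxanes given IV. Toxicity graded by investigator per CTCAE v4.03.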

[2] = type: in vivo, human
[3] = 12-lead ECG and 24-hour Holter monitoring; type: in vivo, human; settings: ECG and Holter monitoring around first dose
Outline: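 Oral test compound given once daily, first two doses 3–7 days apart. 12-lead ECGs were part of safety assessments. 24-hour digital Holter monitoring was run around the first dose to detect QTc changes.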

[4] = system: metastatic or advanced solid malignant tumors; experiment: Anti-tumor activity, RECIST 1.1, investigator assessed; type: in vivo, human
Outline: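 Investigator-assessed RECIST 1.1 response in patients with measurable disease. Oral test compound given once daily continuously, alone or ~2 h before IV paclitaxel at label or institutional dose and schedule. Time to progression is given as a median in weeks by tumor type and KRAS status.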

clinical = settings: human, in vivo, po
[5] = system: NSCLC cell lines harboring KRAS mutations; settings: nonclinical studies; ref [15]; cited from earlier work
[6] = TEAE, all dose levels, label TVB-2640 = monotherapy
[7] = across all dose levels, label TVB-2640 = monotherapy

Compound: Cc1nnc(-c2cc(C(=O)N3CCC(c4ccc(C#N)cc4)CC3)c(C)cc2C2CCC2)[nH]1 [TVB-2640]
- DLT: PPE syndrome ([1]; Grade 3 with paclitaxel, label TVB-2640 = monotherapy): 3 n
- DLTs, total number ([1]; all dose levels, label TVB-2640 = monotherapy): 6
- nature of DLTs ([1]; in vivo): reversible skin and ocular effects
- DLTs at 200 mg flat dose ([1]; label TVB-2640 = monotherapy (N = 6)): no DLTs observed
- DLT: Grade 3 corneal edema ([1]; monotherapy): 1 n
- DLT: iritis ([1]; monotherapy): 1 n
- DLT: keratitis ([1]; monotherapy): 1 n
- patients with DLTs at 250 mg flat dose ([1]; monotherapy, bilateral eye keratitis and PPE syndrome): 2 of 6
- flat dose equivalent of the MTD/RP2D ([1]; monotherapy, depending on body surface area): 150 to 200 mg
- Any TEAE ([2]; Any Grade, N = 76 monotherapy, N = 55 + paclitaxel): 75 (98.7) n (%)
- Blood and lymphatic system disorders ([2]; TEAE, Any Grade): 11 (14•5) n (%)
- Eye disorders ([2]; TEAE, Any Grade): 38 (50.0) n (%)
- Gastrointestinal disorders ([2]; TEAE, Any Grade): 52 (68.4) n (%)
- Infections and infestations ([2]; TEAE, Any Grade): 36 (47.4) n (%)
- Investigations ([2]; TEAE, Any Grade): 22 (28•9) n (%)
- Metabolism and nutrition system disorders ([2]; TEAE, Any Grade): 31 (40•8) n (%)
- Musculoskeletal and connective tissue disorders ([2]; TEAE, Any Grade): 20 (26•3) n (%)
- Nervous system disorders ([2]; TEAE, Any Grade): 27 (35•5) n (%)
- Respiratory, thoracic, and mediastinal disorders ([2]; TEAE, Any Grade): 34 (44•7) n (%)
- Skin and subcutaneous tissue disorders ([2]; TEAE, Any Grade): 63 (82.9) n (%)
- PPE syndrome, incidence [2, 6]: 46%
- alopecia, incidence [2, 6]: 61%
- fatigue, incidence [2, 6]: 37%
- decreased appetite, incidence ([2]; TEAE, monotherapy): 26%
- dry eye, incidence ([2]; TEAE, monotherapy): 17%
- dry skin, incidence ([2]; TEAE, monotherapy): 22%
- lacrimation increased, incidence ([2]; TEAE, monotherapy): 13%
- rash, incidence ([2]; TEAE, monotherapy): 11%
- skin exfoliation, incidence ([2]; TEAE, monotherapy): 12%
- Blood and lymphatic system disorders ([2]; TEAE, ≥Grade 3): 3 (3•9) n (%)
- Eye disorders ([2]; TEAE, ≥Grade 3): 3 (3.9) n (%)
- Gastrointestinal disorders ([2]; TEAE, ≥Grade 3): 3 (3.9) n (%)
- Infections and infestations ([2]; TEAE, ≥Grade 3): 5 (6.6) n (%)
- Investigations ([2]; TEAE, ≥Grade 3): 6 (7•9) n (%)
- Metabolism and nutrition system disorders ([2]; TEAE, ≥Grade 3): 5 (6•6) n (%)
- Musculoskeletal and connective tissue disorders ([2]; TEAE, ≥Grade 3): 3 (3•9) n (%)
- Nervous system disorders ([2]; TEAE, ≥Grade 3): 1 (1•3) n (%)
- Respiratory, thoracic, and mediastinal disorders ([2]; TEAE, ≥Grade 3): 2 (2•6) n (%)
- Skin and subcutaneous tissue disorders ([2]; TEAE, ≥Grade 3): 8 (10.5) n (%)
- adverse events resulting in dose reduction, patients [2, 7]: 28%
- adverse events resulting in treatment discontinuation, patients [2, 7]: 22%
- >Grade 2 skin or eye toxicities at the MTD ([2]; human, in vivo): no >Grade 2 skin or eye toxicities were observed
- patients with serious pneumonitis ([2]; label TVB-2640 = monotherapy): not observed
- Any ≥Grade 3 TEAE ([2]; ≥Grade 3, N = 76 monotherapy, N = 55 + paclitaxel): 44 (57.9) n (%)
- QTc prolonging effect [3]: no clinically relevant QTc prolonging effect; also recorded: no significant gastrointestinal or serum chemistry toxicities or evidence of QTc prolongation; also recorded: no evidence of QTc prolongation
- PR rate (confirmed) / best response of CR or PR ([4]; 6/53 evaluable patients with paclitaxel, label TVB-2640 = monotherapy): no patient treated with monotherapy had a complete or partial response; also recorded: No patient had a best response of complete response (CR) or partial response (PR)
- time to progression (TTP), NSCLC KRAS^WT disease ([4]; median, N = 6 monotherapy, label TVB-2640 = monotherapy): 5 weeks
- time to progression (TTP), NSCLC KRAS^MUT disease ([4]; median, N = 11 monotherapy, label TVB-2640 = monotherapy): 22 weeks
- patients who experienced SD ([4]; monotherapy, 29/69 evaluable patients): 42%
- Tmax (clinical): ~4 h
- half-life (clinical): 10 to 13 h

Compound: TVB-3166
- sensitivity of KRAS^MUT versus KRAS^WT NSCLC cell lines to killing [5]: more sensitive to killing with FASN inhibition than KRAS wild-type (KRAS^WT) lines
